Laboratory results: ChEMBL document CHEMBL2177013, “Synthesis and biological evaluation of tylophorine-derived dibenzoquinolines as orally active agents: exploration of the role of tylophorine e ring on biological activity” (J Med Chem, 2012)
The source made the active and inactive calls. The rule behind the calls is not given here.

Tests used:
Rattus norvegicus = assay: Antiinflammatory activity against Sprague-Dawley rat assessed as reduction in carrageenan-induced hind paw edema at 3 mg/kg, ip; type: functional; set-up: scale not given: the % may be the effect or the level left; settings: route intraperitoneal
Method in brief: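 Female Sprague−Dawley rats (193−214 g, 8−9 weeks, n = 5) dosed ip 1 h before subplantar injection of 100 μL 1% carrageenan in saline into the left hind paw. Vehicle group received DMSO (100 μL); indomethacin served as positive control. Inhibition of 30% or more counted as significant.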

Mus musculus = assay: Toxicity in human A549 cells xenografted Nu-Foxn1'nu mouse assessed as incidence of overt toxicity at 10 mg/kg, po administered once daily on day 1 to 10, day 15 to 19 and day 22 to 26; type: organism-based; set-up: dose 10 mg/kg, route oral; settings: in vivo
Method in brief: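 Four-week-old male nude mice given 10 million A549 cells subcutaneously in the right flank. At ~60 mm³, randomised to vehicle (25% DMA + 75% PEG400) or oral gavage once daily (n = 8). Mice monitored for overt adverse signs, with body weight tracked.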

A549 = assay: Antitumor activity against human A549 cells xenografted in Nu-Foxn1'nu mouse assessed as reduction in tumor volume at 10 mg/kg, po administered once daily on day 1 to 10, day 15 to 19 and day 22 to 26; type: functional; set-up: scale not given: the % may be the effect or the level left
Method in brief: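 Four-week-old male nude mice received 10 million A549 cells sc in the right flank. At ~60 mm³ tumours, mice were randomised (n = 8) and dosed by oral gavage in 25% DMA + 75% PEG400. Volume = a×b²/2. T/C (%) computed from day 1 and day 60 volumes versus vehicle.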

RAW264.7 [1] = assay: Reduction in LPS/INFgamma-induced iNOS protein expression in mouse RAW264.7 cells incubated for 20 hrs by Western blotting; type: functional, cell-based
Method in brief: (§1)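 LPS/IFNγ-stimulated RAW264.7 cells treated with compound for 20 h. iNOS, COX-2 and GAPDH detected by Western blot; representative of at least three independent experiments.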

MCF7 [2] = assay: Induction of c-Jun protein accumulation in human MCF7 cells incubated for 24 hrs by Western blotting; type: functional, cell-based
MCF7 [3] = assay: Growth inhibition of human MCF7 cells; type: functional
Method in brief: (§2)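 Cells seeded per well: NUGC-3 4500, HONE-1 6000, MCF-7 6500, NCI-H460 2500, HepG2 10000, A549 5000; A549 grown in RPMI 1640 with 2 g/L NaHCO₃, 2 mM L-glutamine and 10% FBS. GI₅₀ = concentration giving 50% growth inhibition, mean of at least three experiments each in duplicate. Paclitaxel served as positive control.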

RAW264.7 [4] = assay: Reduction in LPS/INFgamma-induced COX2 protein expression in mouse RAW264.7 cells incubated for 20 hrs by Western blotting; type: functional, cell-based; method in brief: as §1
[5] = AUC (0 to infinity) in Sprague-Dawley rat at 3 mg/kg, po by HPLC-MS method; type: ADME, organism-based; set-up: dose 3 mg/kg, route oral, time infinity; settings: plasma
Method in brief: (§3)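 Male rats (330−380 g, 9−10 weeks old), jugular vein cannulated 1 day before dosing, fasted; 3 mg/kg iv or oral in DMA/PEG400 (30/70, v/v), n = 3. Blood (150 μL) drawn at 0, 2, 5 (iv only), 15, 30 min and 1, 2, 4, 6, 8, 12, 24 h, kept on ice; plasma analysed by HPLC-MS; noncompartmental analysis.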

[6] = Growth inhibition of human HONE1 cells; type: functional; method in brief: as §2
[7] = Solubility in DMA; type: physicochemical
[8] = AUC (0 to infinity) in Sprague-Dawley rat at 3 mg/kg, iv by HPLC-MS method; type: ADME, organism-based; set-up: time infinity, dose 3 mg/kg, route intravenous; settings: plasma; method in brief: as §3

With `CCN1Cc2c(c3ccc(OC)cc3c3cc(OC)c(OC)cc23)C(O)C1` (stereo unspecified) as the compound, how does the Activity (Rattus norvegicus) read?
Its Activity is >60%.

What about the Activity (Mus musculus) of the same compound?
Its Activity is “Non-toxic”.

And the Activity (A549)?
Its Activity is 61%.

What about the Activity (RAW264.7 [1]) of the same compound?
The Activity was “Active”.

And the Activity (MCF7 [2])?
Its Activity is “Active”.

And the GI50 (MCF7 [3])?
Its GI50 is 40 nM.

What about the Activity (RAW264.7 [4]) of the same compound?
Its Activity is “Active”.

What about the AUC(0-inf) [5] of the same compound?
Its AUC(0-inf) is 646 ng·h/mL.

And the GI50 [6]?
Its GI50 is 60 nM.

What about the solubility [7] of the same compound?
The solubility was “soluble”.

What about the AUC(0-inf) [8] of the same compound?
Its AUC(0-inf) is 999 ng·h/mL.
